Assay results from ChEMBL document CHEMBL1139875, “Discovery of 4-aminobutyric acid derivatives possessing anticonvulsant and antinociceptive activities: a hybrid pharmacophore approach” (2007).
Active and inactive are the calls of the source. The rule behind the calls is not given here.

How the values were obtained:
Mus musculus [1] = assay: Anticonvulsant activity in Swiss Albino mouse at 300 mg/kg, ip after 0.5 hr by MES test; type: functional, organism-based; set-up: dose 300 mg/kg
Procedure, shortened: (§1)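 Mice (Swiss, 20-25 g) given i.p. doses of 30, 100 and 300 mg/kg under ADD program protocols, three per group, examined at 0.5 and 4 h in MES, scPTZ, scSTY or scPIC seizure tests. Value is the minimum dose protecting half or more of the mice.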

Mus musculus [2] = assay: Anticonvulsant activity in Swiss Albino mouse at 300 mg/kg, ip after 4 hrs by MES test; type: functional, organism-based; set-up: dose 300 mg/kg; procedure, shortened: as §1
Mus musculus [3] = assay: Anticonvulsant activity in Swiss Albino mouse at 300 mg/kg, ip after 0.5 hr by scPTZ test; type: functional, organism-based; set-up: dose 300 mg/kg; procedure, shortened: as §1
Mus musculus [4] = assay: Anticonvulsant activity in Swiss Albino mouse at 300 mg/kg, ip after 0.5 hr by scSTY test; type: functional, organism-based; set-up: dose 300 mg/kg; procedure, shortened: as §1
Mus musculus [5] = assay: Anticonvulsant activity in Swiss Albino mouse at 300 mg/kg, ip after 4 hrs by scSTY test; type: functional, organism-based; set-up: dose 300 mg/kg; procedure, shortened: as §1
Mus musculus [6] = assay: Anticonvulsant activity in Swiss Albino mouse at 100 mg/kg, ip after 4 hrs by scPIC test; type: functional, organism-based; set-up: dose 100 mg/kg; procedure, shortened: as §1
Mus musculus [7] = assay: Neurotoxicity in Swiss Albino mouse at 300 mg/kg, ip after 0.5 hr by rotarod test; type: functional, organism-based; set-up: dose 300 mg/kg
Procedure, shortened: (§2)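 Swiss mice (20-25 g) are trained on an accelerating rotorod (10 rpm, 3.2 cm rod), then injected i.p. at 30, 100 or 300 mg/kg, with three per group. Neurotoxicity means failure to keep equilibrium for at least 1 min in each of three trials, checked at 0.5 and 4 h. The value reported is the minimum dose affecting half or more of the mice.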

Mus musculus [8] = assay: Neurotoxicity in Swiss Albino mouse at 300 mg/kg, ip after 4 hrs by rotarod test; type: functional, organism-based; set-up: dose 300 mg/kg; procedure, shortened: as §2
Mus musculus [9] = assay: Analgesic activity in Swiss Albino mouse assessed as number of acetic acid-induced writhing per 30 min after 100 mg/kg, ip; type: functional; conditions: route intraperitoneal
Procedure, shortened: (§3)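 Mice in groups of six dosed i.p. at 100 mg/kg, controls receiving 30% v/v PEG 400 in water. Writhing induced by i.p. 0.1 mL of 3% v/v acetic acid 1 h after drug. Writhes (abdominal stretch with at least one hind limb extended) counted over 30 min; % inhibition calculated. Mean ± SEM, Student's t test.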

Mus musculus [10] = assay: Analgesic activity in Swiss Albino mouse assessed as inhibition of acetic acid-induced writhing responses at 100 mg/kg, ip; type: functional; conditions: route intraperitoneal; procedure, shortened: as §3
Rattus norvegicus [11] = assay: Effect on spontaneous pain in Sprague-Dawley rat CCI model assessed as duration of paw withdrawal at 100 mg/kg, ip after 0.5 hr; type: functional; conditions: route intraperitoneal
Procedure, shortened: (§4)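 CCI rats (n = 4) dosed 100 mg/kg i.p. (vehicle 30% v/v PEG 400 in water). After 10 min acclimatization in a cage 5 cm above ground, cumulative time the ipsilateral paw was held off the floor over 5 min recorded, excluding locomotion lifts. Mean ± SEM; ANOVA/Bonferroni versus predrug.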

Rattus norvegicus [12] = assay: Effect on spontaneous pain in Sprague-Dawley rat CCI model assessed as duration of paw withdrawal at 100 mg/kg, ip after 1 hr; type: functional; conditions: route intraperitoneal; procedure, shortened: as §4
Rattus norvegicus [13] = assay: Effect on spontaneous pain in Sprague-Dawley rat CCI model assessed as duration of paw withdrawal at 100 mg/kg, ip after 1.5 hrs; type: functional; conditions: route intraperitoneal
Procedure, shortened: (§5)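 Unilateral CCI of sciatic nerve (Bennett and Xie) in Sprague-Dawley rats under i.p. pentobarbital sodium (65 mg/kg). Spontaneous pain is scored over 5 min after 10 min acclimatization, as cumulative time the ipsilateral paw is held off the floor. Paw lifts from locomotion or repositioning are excluded. Drug is given at 100 mg/kg i.p. with 30% v/v PEG 400 vehicle. Mean ± SEM, n = 4, compared with predrug by ANOVA/Bonferroni.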

Rattus norvegicus [14] = assay: Effect on spontaneous pain in Sprague-Dawley rat CCI model assessed as duration of paw withdrawal at 100 mg/kg, ip after 2 hrs; type: functional; conditions: route intraperitoneal; procedure, shortened: as §5
Rattus norvegicus [15] = assay: Anti-cold allodynia effect in Sprague-Dawley rat CCI model assessed as duration of paw withdrawal 100 mg/kg, ip after 2 hr; type: functional; conditions: route intraperitoneal
Procedure, shortened: (§6)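 CCI by sciatic nerve ligation under pentobarbital (65 mg/kg i.p.). Rats tested at baseline and 9 days post-surgery; those with allodynia dosed i.p. 100 mg/kg, vehicle 30% v/v PEG 400 in water. Acetone (100-200 µL) misted on midplantar affected paw; withdrawal duration recorded, three samples averaged, at least 3 min apart; n = 4.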

Rattus norvegicus [16] = assay: Anti-cold allodynia effect in Sprague-Dawley rat CCI model assessed as duration of paw withdrawal 100 mg/kg, ip after 2.5 hr; type: functional; conditions: route intraperitoneal; procedure, shortened: as §6
Rattus norvegicus [17] = assay: Effect on spontaneous pain in Sprague-Dawley rat CCI model assessed as duration of paw withdrawal at 100 mg/kg, ip after 2.5 hrs; type: functional; conditions: route intraperitoneal; procedure, shortened: as §5
Rattus norvegicus [18] = assay: Effect on spontaneous pain in Sprague-Dawley rat SNL model assessed as duration of paw withdrawal at 100 mg/kg, ip after 0.5 hr; type: functional; conditions: route intraperitoneal
Procedure, shortened: (§7)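 Rats underwent left L5 spinal nerve ligation (Kim and Chung) under i.p. pentobarbital (65 mg/kg). Spontaneous pain is recorded for 5 min after 10 min acclimatization, as cumulative duration the ipsilateral paw is lifted, excluding locomotor lifts. Dosing is 100 mg/kg i.p. in 30% v/v PEG 400/water, with testing at 0.5–2.5 h. Four rats, mean ± SEM versus predrug, one-way ANOVA with Bonferroni.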

Rattus norvegicus [19] = assay: Effect on spontaneous pain in Sprague-Dawley rat SNL model assessed as duration of paw withdrawal at 100 mg/kg, ip after 1 hr; type: functional; conditions: route intraperitoneal; procedure, shortened: as §7
Rattus norvegicus [20] = assay: Effect on spontaneous pain in Sprague-Dawley rat SNL model assessed as duration of paw withdrawal at 100 mg/kg, ip after 1.5 hrs; type: functional; conditions: route intraperitoneal; procedure, shortened: as §7
Rattus norvegicus [21] = assay: Effect on spontaneous pain in Sprague-Dawley rat SNL model assessed as duration of paw withdrawal at 100 mg/kg, ip after 2 hrs; type: functional; conditions: route intraperitoneal; procedure, shortened: as §7
Rattus norvegicus [22] = assay: Effect on spontaneous pain in Sprague-Dawley rat SNL model assessed as duration of paw withdrawal at 100 mg/kg, ip after 2.5 hrs; type: functional; conditions: route intraperitoneal; procedure, shortened: as §7
Rattus norvegicus [23] = species: Rattus norvegicus; assay: Anti-dynamic allodynic effect in Sprague-Dawley rat CCI model assessed as latency to paw withdrawal after 0.5 hr; type: functional
Procedure, shortened: (§8)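 Rats with sciatic nerve chronic constriction injury (pentobarbital 65 mg/kg i.p. anaesthesia), baseline and day 9 testing, then drug per randomization table. After 10 min acclimatization, affected plantar surface stroked mildly with a cotton-bud; paw lift recorded. n = 4; retested 0.5-2.5 h post-dose.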

Rattus norvegicus [24] = species: Rattus norvegicus; assay: Anti-dynamic allodynic effect in Sprague-Dawley rat CCI model assessed as latency to paw withdrawal after 1 hr; type: functional; procedure, shortened: as §8
Rattus norvegicus [25] = species: Rattus norvegicus; assay: Anti-dynamic allodynic effect in Sprague-Dawley rat CCI model assessed as latency to paw withdrawal after 1.5 hr; type: functional; procedure, shortened: as §8
Rattus norvegicus [26] = species: Rattus norvegicus; assay: Anti-dynamic allodynic effect in Sprague-Dawley rat CCI model assessed as latency to paw withdrawal after 2 hr; type: functional; procedure, shortened: as §8
Rattus norvegicus [27] = species: Rattus norvegicus; assay: Anti-dynamic allodynic effect in Sprague-Dawley rat CCI model assessed as latency to paw withdrawal after 2.5 hr; type: functional; procedure, shortened: as §8
Rattus norvegicus [28] = assay: Anti-cold allodynia effect in Sprague-Dawley rat CCI model assessed as duration of paw withdrawal at 100 mg/kg, ip after 0.5 hr; type: functional; conditions: route intraperitoneal; procedure, shortened: as §6
Rattus norvegicus [29] = assay: Anti-cold allodynia effect in Sprague-Dawley rat CCI model assessed as duration of paw withdrawal 100 mg/kg, ip after 1 hr; type: functional; conditions: route intraperitoneal; procedure, shortened: as §6
Rattus norvegicus [30] = assay: Anti-cold allodynia effect in Sprague-Dawley rat CCI model assessed as duration of paw withdrawal 100 mg/kg, ip after 1.5 hr; type: functional; conditions: route intraperitoneal; procedure, shortened: as §6
Mus musculus [31] = assay: Anticonvulsant activity in Swiss Albino mouse at 300 mg/kg, ip after 0.5 hr by scPIC test; type: functional, organism-based; set-up: dose 300 mg/kg; procedure, shortened: as §1
Mus musculus [32] = assay: Anticonvulsant activity in Swiss Albino mouse at 300 mg/kg, ip after 4 hrs by scPIC test; type: functional, organism-based; set-up: dose 300 mg/kg; procedure, shortened: as §1

| Structure (SMILES) | Activity (Mus musculus [1]) | Activity (Mus musculus [2]) | Activity (Mus musculus [3]) | Activity (Mus musculus [4]) | Activity (Mus musculus [5]) | Activity (Mus musculus [7]) | Activity (Mus musculus [8]) | Activity (Mus musculus [9]) | inhibition in vivo at 100 mg/kg (Mus musculus [10]) | Activity (Rattus norvegicus [15]) | Activity (Rattus norvegicus [16]) | Activity (Rattus norvegicus [28]) | Activity (Rattus norvegicus [29]) | Activity (Rattus norvegicus [30]) | further results |
| --- | --- | --- | --- | --- | --- | --- | --- | --- | --- | --- | --- | --- | --- | --- | --- |
| O=C(O)CCCNC(=O)NN=C(Cc1ccccc1)Cc1ccccc1 | inactive | inactive | inactive | Active | Active | inactive | inactive | 10.3 | 94% | 9.1 s | 8.3 s | 24.6 s | 11.6 s | 10.4 s | Activity (Mus musculus [6]): Active; Activity (Rattus norvegicus [11]): 9.2 s; Activity (Rattus norvegicus [12]): 9.7 s; Activity (Rattus norvegicus [13]): 1.3 s; Activity (Rattus norvegicus [14]): 3.2 s; Activity (Rattus norvegicus [17]): 8.5 s; Activity (Rattus norvegicus [18]): 22.2 s; Activity (Rattus norvegicus [19]): 7.9 s; Activity (Rattus norvegicus [20]): 8.9 s; Activity (Rattus norvegicus [21]): 11.8 s; Activity (Rattus norvegicus [22]): 7.4 s; Activity (Rattus norvegicus [23]): 12 s; Activity (Rattus norvegicus [24]): 13.5 s; Activity (Rattus norvegicus [25]): 10.9 s; Activity (Rattus norvegicus [26]): 10.9 s; Activity (Rattus norvegicus [27]): 10.3 s |
| O=C(O)CCCNC(=O)N/N=C/c1cccc([N+](=O)[O-])c1 | inactive | inactive | Active | inactive | inactive | inactive | inactive | 17.7 | 90% | 39.5 s | 13.7 s | 46.3 s | 56.9 s | 44.5 s | Activity (Mus musculus [31]): Active; Activity (Mus musculus [32]): Active |
